# Data reported in PubChem BioAssay.
# Values without a mark were called inactive.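 How the source made its calls: active means viability at or below 30% in both replicate assays; inconclusive means viability at or below 30% in just one of the two assays; inactive means the rest.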
# Assay: HUVEC growth inhibition – cell-based, human, primary screen (AID 575);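 further: 100% = median of untreated cell wells with 0.1% DMSO on each plate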
# Details: HUVEC proliferation, CellTiter-Glo luminescence, 72 h; at 10 µM; hits give low values
# In short: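 Timing: 72 h treatment at 37 °C; material: HUVEC primary cells; technique: CellTiter-Glo luminescence measuring cellular ATP; controls: vehicle and MePR control wells; measure: percent of median DMSO-control luminescence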
row,SMILES,viability
1,Cn1c(=O)[nH]c(=O)c2c1nc(N1CCNCC1)n2CCOc1ccccc1,81.1%
2,COc1ccc(CC(NC(C)=O)C(=O)NC2CCN(c3nc(C)cc(C)c3C#N)CC2)c(OC)c1 (configuration not stated),117%
3,C[C@H](NC(=O)NCc1cccs1)C(=O)O,111%
4,O=C(CCS(=O)(=O)c1cc(Br)cc2c1N(C(=O)C1CC1)CC2)NCC1CCCO1 (configuration not stated),95.5%
5,CCC1CCCCN1C(=O)Cn1c(C(=O)OC)cc2sc(Cl)cc21 (configuration not stated),89.2%
6,CC(=O)c1cnc2cc(-c3ccccc3)nn2c1C,91.4%
7,CCOC(=O)C1CCN(S(=O)(=O)c2cc(Cl)c(C)cc2OC)CC1,105%
8,CCCN1CCN(C(=O)Cn2c(=O)oc3cc(S(=O)(=O)NCc4ccccc4)ccc32)CC1,85.6%
9,COc1ccc(S(=O)(=O)N2CCC(C(=O)c3ccc4c(c3)OCCO4)CC2)cc1,61.7%
10,CCCC(=O)Nc1nnc(CC(=O)OCC)s1,113%
11,c1ccc(OCCCn2nnc(-c3cccnc3)n2)cc1,103%
12,CC(=O)N1C(=O)N(C)C2C1N(C(C)=O)C(=O)N2C (configuration not stated),92.4%
13,COc1cccc(NC(=O)N2CCCC2C(=O)NC(C)C)c1 (configuration not stated),82.6%
14,c1ccc2ncc(-n3cnnn3)cc2c1,83.2%
15,CC(=O)Nc1ccc(OC(=O)c2cccnc2)cc1,116%
16,O=C(CN1C(=O)c2cccc3cccc1c23)N1CCN(c2ccccc2)CC1,111%
17,CSc1ccccc1NC(=O)c1c(Br)cnn1C,79.2%
